Source: PubChem (several laboratories)
Shown are actives, neighbours in structure and some others; about 1.9% of the full set was active somewhere.
PHOSPHO1 inh: PubChem AID 1565 | Phosphoethanolamine/phosphocholine phosphatase (Homo sapiens), Q8TCT1 | recombinant PHOSPHO1, absorbance phosphatase assay | inhibition, % at 13.3 µM | 1.1% of 290,000 active; in the data active means inhibition above about 60%
Target sequence (Q8TCT1 whole entry, looked up): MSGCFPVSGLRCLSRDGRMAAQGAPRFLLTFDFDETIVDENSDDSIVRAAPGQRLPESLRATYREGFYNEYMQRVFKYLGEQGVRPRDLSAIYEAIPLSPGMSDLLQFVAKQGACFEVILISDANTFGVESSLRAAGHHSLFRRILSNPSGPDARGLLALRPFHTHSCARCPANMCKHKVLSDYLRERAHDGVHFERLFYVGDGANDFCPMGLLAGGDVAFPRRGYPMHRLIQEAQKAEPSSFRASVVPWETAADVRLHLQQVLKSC
IDE act: human IDE activators in live cells, primary screen, fluorescence polarization, HEK cells, FAbeta-B substrate | Insulin-degrading enzyme (Homo sapiens), P14735 | FAbeta-B cleavage; 0% vehicle, 100% cell-free pure enzyme wells | activation, % at 5.96 µM | 0.073% of 340,000 active;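 active means activation above the mean of all tested compounds plus 3 SD, set per screening campaign, cut at about 17% in these data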
IDE inh: human IDE inhibitors in live cells, primary screen, fluorescence polarization, HEK cells, FAbetaB substrate. AID 434962, 2010. Insulin-degrading enzyme (Homo sapiens), P14735. 0.41% of 320,000 active. inhibition, % at 5.59 µM. FAbetaB cleavage;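 active means percent inhibition above the average of all tested compounds plus 3 SD, set per screening campaign, cut at about 16% in these data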;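 further: IDE supplied by intact live HEK cells; FP after avidin binding of uncleaved biotin substrate so inhibition keeps polarization high; 0% = DMSO wells and 100% = 60 µM reference IDE inhibitor Ii1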
procasp3 activ: activators of human procaspase-3 D3A mutant, primary screen, biochemical, absorbance, PC-3 D3A mutant, single concentration. Caspase-3 (Homo sapiens), P42574. recombinant procaspase-3 D3A, Ac-DEVD-pNA absorbance 405 nm. activation, % at 8.5 µM. 0.11% of 330,000 active. AID 463141, 2010;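 active means activation above the mean of all tested compounds plus 3 SD, cut at about 21% in these data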;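 further: 0% = DMSO alone and 100% = DMSO wells spiked with extra 5 µM PC-3 D3A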
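Assay system: Autoprocessing-dead procaspase-3 D3A mutant enzyme; also added: Ac-DEVD-pNA; doses: one concentration, 8.5 µM nominal, 0.8% DMSO; times: 1 h compound preincubation, 2 h substrate hydrolysis at 25 °C; technique: 405 nm absorbance of p-nitroaniline, reads at 0 and 120 min; measure: % activation between DMSO and enzyme-spiked controls; repeats: single replicate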
UBC13 polyUb: UBC13 polyubiquitin chain formation inhibitors, primary screen, biochemical, TR-FRET, uHTS; Ubiquitin-conjugating enzyme E2 N (Homo sapiens), P61088; 0.47% of 330,000 active; inhibition, % at 20 µM; in the data active means inhibition above about 45%, passing the limit was not always enough
proCasp7 act: procaspase-7 activators, primary screen, counter-screen for procaspase-3 activator project, biochemical, absorbance, HTS, human; recombinant procaspase-7, Ac-DEVD-pNA absorbance 405 nm; D23A/D198A/D206A triple mutant, cannot self-cleave; scale: DMSO 0, 5 µM enzyme 100; activation, % at 8.5 µM; 0.093% of 330,000 active; AID 463210, 2010;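 active means percent activation above the screen-wide mean plus 3 SD, cut at about 25% in these data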
Target sequence (P55210 whole entry D23A/D198A/D206A): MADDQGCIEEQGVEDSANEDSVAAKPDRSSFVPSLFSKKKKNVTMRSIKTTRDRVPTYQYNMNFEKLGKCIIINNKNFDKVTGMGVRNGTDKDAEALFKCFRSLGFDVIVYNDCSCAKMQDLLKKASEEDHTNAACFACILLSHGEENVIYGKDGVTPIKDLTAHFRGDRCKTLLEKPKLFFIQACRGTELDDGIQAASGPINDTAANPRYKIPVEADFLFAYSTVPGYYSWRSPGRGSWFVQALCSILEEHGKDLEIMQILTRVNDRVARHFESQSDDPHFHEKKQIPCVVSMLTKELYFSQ
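Assay system: Uncleavable procaspase-7 mutant enzyme | Input: 2 µM procaspase-7 mutant as dispensed | Timing: 1 h compound preincubation, 2 h substrate cleavage, 25 °C | Repeats: One well per compound | Control set: DMSO wells as 0%, DMSO with 5 µM added PC-7 as 100% | Technique: Epi-absorbance of released pNA at 405 nm, two timepoints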
An asterisk follows results filed as active; / = no result shown.

SMILES	PHOSPHO1 inh	IDE act	IDE inh	procasp3 activ	UBC13 polyUb	proCasp7 act
CCOC(=O)CN(C(=O)CSc1nnc(CNc2ccc(F)cc2)n1C)c1ccccc1	16	9	4	-5	6	-1
Cn1c2ccccc2c2c(C(=O)NCCCN3CCCC3=O)cn(C3CCCCC3)c(=O)c21	23	-4	0	-5	1	-1
O=C1CCC/C(=N\NC(=O)c2ccc(COc3ccccc3-c3ccccc3)cc2)C1	12	-1	2	-6	14	-5
N#CC(C#N)=C1C=C2C=C(N3CCOCC3)CCC2CC1 (stereo unspecified)	21	58*	/	/	/	/
CCCCNC(=O)c1sc(=S)n(-c2ccccc2OC)c1N	69*	2	4	-10	2	3
CCCc1nnc(NC(=O)CN2C(=O)c3ccccc3C2=O)s1	86*	5	-4	-4	4	-15
Cc1nc2sc(C(c3ccco3)N3CC(C)OC(C)C3)c(O)n2n1 (stereo unspecified)	103*	3	3	-13	-11	-7
Cc1ccc(S(=O)(=O)NNC(=O)c2cccs2)c(C)c1	7	-3	2	3	-5	7
COC(=O)c1nc(-c2ccccc2)nc(-c2ccccc2)c1C(=O)OC	/	/	4	0	6	-1
O=C(NNC(=S)NC(=O)C12CC3CC(CC(C3)C1)C2)c1ccncc1	66*	4	-8	-22	-29	-33
Cc1ccc(NC(=O)C2CCC(N3C(=O)C4CCCCC4C3=O)CC2)cc1 (stereo unspecified)	14	-2	8	0	2	1
COc1ccccc1N1CCN(Cc2cc(Br)c(O)c3ncccc23)CC1	78*	0	15	-34	-42	-28
Cc1cc2[nH]c3c(c[n+](C)c4ccccc34)c2cc1C	-71	0	-6	-9	64*	-14
CCC(Sc1ccc2nnc(-c3ccc(F)cc3)n2n1)C(=O)OC (stereo unspecified)	30	6	-2	-8	2	-14
CC1(c2nnc(Cc3ccccc3)o2)CC(c2c(Cl)cccc2Cl)=NO1 (stereo unspecified)	/	39*	6	3	4	-5
Cc1ccc2nc3sc(C(=O)N4CCOCC4)c(N)c3cc2c1	86*	2	1	-2	-9	-10
CNC[C@H]1Oc2ccc(NC(=O)Nc3ccc(OC)cc3)cc2C(=O)N([C@@H](C)CO)C[C@H]1C	/	/	3	6	48*	17
COc1ccccc1NS(=O)(=O)c1cccc(NC(=O)C2CC2)c1	/	21*	-5	-3	1	-4
COC1=CC(=O)[C@@]2([C@@H]1O)[C@@H](Cl)C[C@]13C(OC)=C(OC)C(=O)C[C@]21CCN3C	/	2	3	5	-12	8
CCOC(=O)c1cc(=O)n2nc(-c3ccc(C)cc3)nc2s1	75*	2	2	8	8	-1
O=C(c1cccc(N2C(=O)c3ccccc3C2=O)c1)N1CCCCCC1	-4	-3	7	4	-9	-1
O=C(Cn1nnc(-c2cccs2)n1)NCc1ccco1	64*	6	0	3	-2	4
CC(C)(C)S(=O)N1Cc2cc(=O)n(Cc3ccccc3)c(CCO)c2[C@H]1CCO (stereo partly specified)	/	0	/	/	/	/
C/C(=N\NC(=O)c1ccncc1)c1cc2ccccc2oc1=O	27	4	-1	-9	-8	1
COc1ccc(C(=O)Oc2ccc3ccc(=O)oc3c2)cc1	27	-7	-3	-5	8	9
SMILES	PHOSPHO1 inh	IDE act	IDE inh	procasp3 activ	UBC13 polyUb	proCasp7 act
O=C(c1ccc2ncsc2c1)N1CCN(c2ccccc2Cl)CC1	19	7	5	5	8	11
Cc1cc(NC(=O)c2ccc(Cl)cc2)cc(C)c1OCC(=O)N1CCOCC1	13	-8	9	6	3	2
COC(=O)c1ccc(CNC(=O)C(NC(=O)c2ccco2)C(C)C)cc1 (stereo unspecified)	28	-1	0	7	7	4
CCc1cccc(CC)c1NC(=O)COC(=O)c1ccccc1-c1nc2ccccc2s1	178*	1	1	5	5	-5
O=C(O)CC(C(=O)O)N1C(=O)/C(=C/c2ccc(-c3nc4ccccc4s3)o2)SC1=S (stereo unspecified)	11	-14	7	-14	-13	-19
Cc1ccc(-c2n[nH]c(=S)n2/N=C/C=C/c2ccccc2[N+](=O)[O-])cc1	99*	1	0	-13	-5	-14
O=C(COC(=O)COc1ccc(Cl)cc1Cl)NC1CCS(=O)(=O)C1 (stereo unspecified)	/	0	4	12	10	4
O=C(CSc1nc2ccccc2[nH]1)NCCN1CCCCC1	65*	4	0	3	6	8
O=C(c1cccc(S(=O)(=O)N2CCOCC2)c1)N1CCCC(C(F)(F)F)C1 (stereo unspecified)	/	3	-1	-3	1	2
Cc1ccccc1-n1nc2c(c1NC(=O)CC(C)C)CS(=O)C2 (stereo unspecified)	30	-1	-3	10	-2	2
CCc1nonc1NC(=O)c1oc2c(C)c(C)ccc2c1C	22	3	-11	-10	-2	-2
CCC(C)(C)C1CCc2[nH]nc(C(=O)NCc3ccccn3)c2C1 (stereo unspecified)	/	-1	-2	-4	0	19
CCN(CC(=O)NCc1ccc(F)cc1)C(=O)c1cccc(S(=O)(=O)N(C)c2ccc(OC)cc2)c1	/	2	/	/	/	/
Cn1ccnc1SCC(=O)NC1CCCCC1	62*	2	-1	-3	3	5
Cc1cc(CN(C)C(=O)c2cc(COc3ccc(F)cc3Cl)on2)n[nH]1	60*	1	11	5	4	-7
CCN(CC)c1ccc(NC(=O)COc2ccc(C)cc2)cc1	81*	-3	-5	-4	-2	-8
O=C(COC(=O)c1n[nH]c2ccccc12)c1cccc(Br)c1	61*	7	3	-5	0	-5
